From ChEMBL document CHEMBL1144298, “Novel 3-aminochromans as potential pharmacological tools for the serotonin 5-HT(7) receptor” (Bioorg Med Chem Lett, 2005)

Columns and labels:
[1] = target: 5-hydroxytryptamine receptor 7 (Rattus norvegicus, UniProt P32305); test: Binding affinity for rat serotonin 5-HT7 receptor expressed in Sf9 cells using [3H]5-HT radioligand
Method in brief: (§1)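 In vitro radioligand binding on cloned receptors. For 5-HT7, cloned rat receptor expressed in Sf9 cells was labeled with [3H]5-HT. For 5-HT1A, cloned receptor expressed in CHO cells was labeled with [3H]8-OH-DPAT.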

[2] = target: 5-hydroxytryptamine receptor 7 (Rattus norvegicus) (UniProt P32305); test: Efficacy at the 5-HT7 receptor by measuring its effect on cAMP production in CHO cells; format: functional, cell-based
Chain of 5-hydroxytryptamine receptor 7 (Rattus norvegicus) (P32305 whole entry): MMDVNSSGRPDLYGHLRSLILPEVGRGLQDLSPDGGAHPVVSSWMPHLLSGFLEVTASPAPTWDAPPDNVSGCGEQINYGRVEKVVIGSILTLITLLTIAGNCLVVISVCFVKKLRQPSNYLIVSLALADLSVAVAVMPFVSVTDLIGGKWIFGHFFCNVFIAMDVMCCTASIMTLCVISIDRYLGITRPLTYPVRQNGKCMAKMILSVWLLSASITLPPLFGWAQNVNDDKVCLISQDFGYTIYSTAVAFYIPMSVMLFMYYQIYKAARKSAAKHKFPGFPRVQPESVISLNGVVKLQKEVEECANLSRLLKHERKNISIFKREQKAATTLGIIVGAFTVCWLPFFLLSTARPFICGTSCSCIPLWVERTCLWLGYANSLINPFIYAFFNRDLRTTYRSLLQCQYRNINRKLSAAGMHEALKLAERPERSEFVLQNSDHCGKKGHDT

[3] = Binding affinity for rat serotonin 5-HT1A receptor using [3H]8-OH-DPAT as radioligand expressed in CHO cells; format: cell-based; method in brief: as §1
Rattus norvegicus = species: Rattus norvegicus; test: Ratio of binding affinity for serotonin 5-HT1A to serotonin 5-HT7

Chain of 5-hydroxytryptamine receptor 7 (P32305 whole entry): as above

With `COc1cccc(OC)c1-c1cccc2c1OC[C@@H](N(C)C)C2` the Ki [1] was 5.29 nM, the Efficacy [2] was 28% and the Ki [3] was greater than 1000 nM. The Ratio (Rattus norvegicus) was greater than 189.

`COc1cccc(OC)c1-c1ccc2c(c1)C[C@H](N(C)C)CO2` gave a Ki [1] of 367 nM.

Work on `CN(C)[C@@H]1COc2ccc(-c3c(O)cccc3O)cc2C1` yielded a Ki [1] greater than 1000 nM.

`CCCN(CCC)[C@H]1COc2c(cccc2-c2c(OC)cccc2OC)C1` gave a Ki [3] of 174 nM and a Ratio (Rattus norvegicus) of 27.

`Cc1cccc(C)c1-c1ccc2c(c1)C[C@H](N(C)C)CO2` showed a Ki [1] of 13.4 nM, an Efficacy [2] of 76% and a Ki [3] of 75.1 nM. For the same molecule, the Ratio (Rattus norvegicus) was 6.

`COc1c(-c2ccc3c(c2)C[C@H](N(C)C)CO3)ccc2ccccc12` showed a Ki [1] of 75.9 nM, a Ki [3] of 594 nM and a Ratio (Rattus norvegicus) of 8.

For `CN(C)[C@@H]1COc2ccc(-c3ccccc3)cc2C1`, the Ki [1] was greater than 1000 nM.

With `O=S(=O)(c1ccc2cc[nH]c2c1)N1CCC[C@@H]1CCN1CCC(Oc2ccc(Cl)cc2)CC1` the Ki [1] was 1.99 nM, the Efficacy ([2]; filed as antagonist) was “Antagonist” and the Ki [3] was 562 nM. It also gave a Ratio (Rattus norvegicus) of 282.
